{
  "source": "paper PMC6133078",
  "about": "(European Journal of Drug Metabolism and Pharmacokinetics, 2018)",
  "key": {"[1]": {"test": "Stability tests of puquitinib in human plasma QC samples", "assay_type": "physicochemical", "details": "in words", "outline": "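Plasma QC samples (3.00, 250.00, 400.00 ng/mL) were tested three ways: extracted samples at room temperature for about 72 h; three freeze (−80 °C) and thaw (room temperature) cycles within a month, analysed in triplicate; and storage at −80 °C for 1 month. Quantified by HPLC–MS/MS against same-day calibration; accuracy given as RE%.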"}, "[2]": {"tested_on": "several cancer cell lines, such as lung, breast, ovarian, colon, prostate cancer, leukemia, lymphoma and osteosarcoma", "details": "according to the data in vitro; cited from earlier work"}, "xenograft": {"tested_on": "xenograft", "details": "xenograft mice model; preliminary studies; cited from earlier work"}},
  "note": "Structures can show the parent of a compound that is named as a salt.",
  "data": [
    {"compound": "c1cnc2ccc(Nc3nc(NC4CC4)c4nc[nH]c4n3)cc2c1", "note": "[puquitinib, Puquitinib mesylate]", "values": [
      {"measurement": "stability during short-term, freeze and thaw and long-term tests", "setting": "[1]", "result": "good stability"},
      {"measurement": "IC50", "setting": "[2]", "result": "0.5 to 2", "unit": "µM"},
      {"measurement": "antitumor efficacy", "setting": "xenograft", "result": "clear antitumor efficacy"}
    ]}
  ]
}
